Reference: ChEMBL document CHEMBL1131155, “Design of new topoisomerase II inhibitors based upon a quinobenzoxazine self-assembly model” (J Med Chem, 1998)

Assays:
B16 = test: The compound was tested for the concentration to inhibit 50% of B16 murine melanoma cells.; format: functional, cell-based; details: Mus musculus
Summary of the method: (§1)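 Exponentially growing cells seeded on day 0. Graded compound concentrations added in duplicate on day 1, then incubated at 37 °C. MTT (1 mg/mL in PBS) given for 4 h at 37 °C and formazan dissolved in 0.4 N HCl/isopropanol. Absorbance read at 570 nm against a 630 nm reference. IC50 derived from the dose-response curve.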

DU-145 = test: The compound was tested for the concentration to inhibit 50% of DU-145 prostate cells.; format: functional, cell-based; details: Homo sapiens; summary of the method: as §1
HT-29 = test: The compound was tested for the concentration to inhibit 50% of HT-29 colon cells.; format: functional, cell-based; details: Homo sapiens; summary of the method: as §1
NCI-H226 = test: The compound was tested for the concentration to inhibit 50% of H226 non-small cell lung cells.; format: functional, cell-based; details: Homo sapiens; summary of the method: as §1
Raji = test: The compound was tested for the concentration to inhibit 50% of Raji lymphoma cells.; format: functional, cell-based; details: Homo sapiens; summary of the method: as §1
DNA topoisomerase II = DNA topoisomerase II (Homo sapiens, UniProt P11388+Q02880); test: Inhibition of topoisomerase II as conversion of catenated to decatenated KDNA; format: protein assay
Summary of the method: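 kDNA (0.25 μg) preincubated 10 min with varied compound levels in 50 mM Tris-HCl pH 8, 120 mM KCl, 10 mM MgCl₂, 0.5 mM ATP and DTT. Then 2 units human topo II (170-kDa form) added, 37 °C for 30 min. Stopped with sarkosyl stop buffer. Products resolved on 1% agarose with ethidium bromide and quantified by fluorescence scanning.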

MDA-MB-231 = test: The compound was tested for the concentration to inhibit 50% of MDA-231 breast cancer cell lines.; format: functional, cell-based; details: Homo sapiens; summary of the method: as §1
Nucleic Acid = test: Tested for the DNA unwinding concentration that causes a shift of the topoisomers from the original to the middle position between the relaxed and the supercoiled bands.; format: functional
Summary of the method: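 Supercoiled pHOT1 DNA (0.25 μg) relaxed with 5 units topo I, 37 °C for 30 min. Drug at various concentrations then added and incubated a further 30 min. Stopped with 1% SDS, proteinase K treatment at 56 °C, and chloroform-isoamyl alcohol extraction. Topoisomers run on 1% agarose in TPE with 0.2 μg/mL chloroquine, 10 V for 20 h. Gel post-stained with ethidium and scanned.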

| IC50 (B16) | IC50 (DU-145) | IC50 (HT-29) | IC50 (NCI-H226) | IC50 (Raji) | IC50 (DNA topoisomerase II) | IC50 (MDA-MB-231) | SMILES | DNA unwinding concentration (Nucleic Acid) |
| --- | --- | --- | --- | --- | --- | --- | --- | --- |
| 0.02 µM | 0.03 µM | 0.023 µM | 0.014 µM | 0.029 µM | 0.44 µM | 0.01 µM | N[C@H]1CCN(c2c(F)cc3c(=O)c(C(=O)O)cn4c3c2Oc2cc3ccccc3cc2-4)C1 | 13 µM |
| 0.17 µM | 0.16 µM | 0.16 µM | 0.09 µM | 0.05 µM | 0.51 µM | 0.16 µM | N[C@H]1CCN(c2c(F)cc3c(=O)c(C(=O)O)cn4c3c2Oc2ccccc2-4)C1 | 50 µM |
| 0.1 µM | 0.025 µM | 0.028 µM | 0.004 µM | 0.038 µM | 0.77 µM | 0.023 µM | NC1CCN(c2c(F)cc3c(=O)c(C(=O)O)cn4c3c2Oc2cc3ccccc3cc2-4)C1 (stereo unspecified) |  |
| 0.14 µM | 0.048 µM | 0.022 µM | 0.022 µM | 0.032 µM | 0.42 µM | 0.021 µM | N[C@@H]1CCN(c2c(F)cc3c(=O)c(C(=O)O)cn4c3c2Oc2cc3ccccc3cc2-4)C1 | 15 µM |
| 0.13 µM | 0.14 µM | 0.27 µM | 0.13 µM | 0.082 µM | 0.72 µM | 0.19 µM | N[C@H]1CCN(c2c(F)cc3c(=O)c(C(=O)O)cn4c3c2Oc2ccc3ccccc3c2-4)C1 | 19 µM |
| 0.18 µM | 0.064 µM | 0.051 µM | 0.027 µM | 0.02 µM | 0.49 µM | 0.084 µM | N[C@H]1CCN(c2c(F)cc3c(=O)c(C(=O)O)cn4c3c2Oc2c-4ccc3ccccc23)C1 | 10 µM |

Second part, the molecule before the results:

| SMILES | IC50 (B16) | IC50 (DU-145) | IC50 (HT-29) | IC50 (NCI-H226) | IC50 (Raji) | IC50 (DNA topoisomerase II) | IC50 (MDA-MB-231) | DNA unwinding concentration (Nucleic Acid) |
| --- | --- | --- | --- | --- | --- | --- | --- | --- |
| NC1CCN(c2c(F)cc3c(=O)c(C(=O)O)cn4c3c2Oc2ccc3ccccc3c2-4)C1 (stereo unspecified) | 0.44 µM | 0.2 µM | 0.18 µM | 0.14 µM | 0.086 µM | 0.77 µM | 0.15 µM |  |
| O=C(O)c1cn2c3c(c(N4CCNCC4)c(F)cc3c1=O)Oc1c-2ccc2ccccc12 | 0.65 µM | 0.14 µM | 0.36 µM | 0.2 µM | 0.21 µM | 1.84 µM | 0.38 µM | > 100 µM |
| N[C@@H]1CCN(c2c(F)cc3c(=O)c(C(=O)O)cn4c3c2Oc2c-4ccc3ccccc23)C1 | 0.02 µM | 0.03 µM | 0.026 µM | 0.013 µM | 0.034 µM | 0.24 µM | 0.005 µM | 3 µM |
| NC1CCN(c2c(F)cc3c(=O)c(C(=O)O)cn4c3c2Oc2c-4ccc3ccccc23)C1 (stereo unspecified) | 0.04 µM | 0.017 µM | 0.03 µM | 0.022 µM | 0.018 µM | 0.55 µM | 0.027 µM |  |
| N[C@@H]1CCN(c2c(F)cc3c(=O)c(C(=O)O)cn4c3c2Oc2ccc3ccccc3c2-4)C1 | 0.68 µM | 0.36 µM | 0.36 µM | 2.4 µM | 0.16 µM | 1.22 µM | 0.35 µM | 35 µM |
| O=C(O)c1cn2c3c(c(N4CCNCC4)c(F)cc3c1=O)Oc1ccc3ccccc3c1-2 | 2.1 µM | 0.84 µM | 2 µM | 2.1 µM | 0.8 µM | 9.6 µM | 2.2 µM | > 100 µM |
| O=C(O)c1cn2c3c(c(N4CCNCC4)c(F)cc3c1=O)Oc1cc3ccccc3cc1-2 | 0.045 µM | 0.075 µM | 6.8 µM | > 100 µM | 0.0072 µM | 0.64 µM | > 1000 µM | > 100 µM |
